Results of several laboratories.
Compare with care: the assays were run in different laboratories.
Target: Receptor-interacting serine/threonine-protein kinase 2 (RIPK2, Homo sapiens, UniProt O43353)

With `CC(C)(C)c1cc(C=C(C#N)C#N)cc(Br)c1O` the remaining activity was 32.8% (enzyme activity; inhibitor; 0.5 µM).
The remaining binding of `N#CC1(c2ccccn2)CCN(Cc2cc(C(=O)O)c(=O)n3ccccc23)CC1` is reported as 92% (cell-free assay; competition with immobilised ligand; 1 µM).
The remaining binding of `Nc1ncc(-c2nc(N3CCOCC3)nc(N3CCOCC3)n2)c(C(F)F)n1` is reported as 100% (binding; competition with immobilised ligand; 10 µM).
For `O=c1[nH]c2ccccc2n1C1CCN(Cc2ccc(-c3[nH]c4cc5ncnc5cc4nc3-c3ccccc3)cc2)CC1`, the remaining signal was 89.2% (cell-free assay; 0.5 µM).
The inhibition of `Cn1cc(-c2cccc(N3CCc4c(sc5c4CC(C)(C)C5)C3=O)c2CO)cc(Nc2ccncn2)c1=O` is reported as 1% (enzyme activity; inhibitor; 1 µM).
For `COc1ncccc1-c1cnn2ccc(N3CCN(C(=O)OC(C)C)CC3)nc12`, the remaining binding was 51% (binding; competition with immobilised ligand; 1 µM).
`Cn1cc(-c2cc(F)cc(N3CCn4c(cc5c4CCCC5)C3=O)c2CO)cc(Nc2ccc(N3CCN(C4COC4)CC3)cn2)c1=O` has an inhibition of -5% (enzyme activity; inhibitor; 0.1 µM).
With `Cc1nn(C)cc1-c1nc2c(N3CCN(Cc4ccc(Cl)cc4)CC3)c(Cl)cnc2[nH]1` the remaining binding was 100% (binding; competition with immobilised ligand; 1 µM).
`Cn1cncc1[C@@](O)(COc1ccc(C#N)cc1-c1ccc(OC(F)(F)F)cc1)c1ccc(C#N)cc1` has a remaining binding of 100% (cell-free assay; competition with immobilised ligand; 1 µM).
